The target of experiment [1] is T1, Carbonic anhydrase 1 (Homo sapiens, UniProt P00915). The experiment can be described thus: Inhibition of human carbonic anhydrase 1 esterase activity by spectrophotometry. Particulars: read-out: I50. In outline:
(§1)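 Enzyme purified from human erythrocytes. Esterase activity is followed as 4-nitrophenylacetate conversion to 4-nitrophenylate by absorbance at 348 nm over 3 min at 25 °C, in Tris–SO4 buffer pH 7.4. A reference cuvette lacks enzyme. Each inhibitor concentration is run in triplicate, with uninhibited control activity set to 100%. IC50 is read from %activity vs [inhibitor] plots.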

Experiment [2] deals with T2, Carbonic anhydrase 2 (Homo sapiens, UniProt P00918). As to the kind of experiment: Competitive inhibition of human carbonic anhydrase 2 esterase activity by Lineweaver-Burke plot analysis. Put shortly:
(§2)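 Erythrocyte-purified human isozyme in the 4-nitrophenylacetate esterase assay, read at 348 nm over 3 min at 25 °C in Tris–SO4 pH 7.4. Three inhibitor concentrations are each tested against five substrate concentrations (0.15–0.75 mM). Ki and inhibition mode are taken from Lineweaver–Burk plots.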

Experiment [3] addresses T2, Carbonic anhydrase 2. The experiment can be described thus: Inhibition of human carbonic anhydrase 2 esterase activity by spectrophotometry. Conditions: read-out: I50. Put shortly: as §1
The target in experiment [4] is T1, Carbonic anhydrase 1. As to the kind of experiment: Competitive inhibition of human carbonic anhydrase 1 esterase activity by Lineweaver-Burke plot analysis. Put shortly: as §2
Experiment [5] has as its target T1, Carbonic anhydrase 1. The experiment can be described thus: Uncompetitive inhibition of human carbonic anhydrase 1 esterase activity by Lineweaver-Burke plot analysis. In outline: as §2
For experiment [6], the target named is T2, Carbonic anhydrase 2. The experiment can be described thus: Noncompetitive inhibition of human carbonic anhydrase 2 esterase activity by Lineweaver-Burke plot analysis. Put shortly:
as §2

In experiment [7] the target is T1, Carbonic anhydrase 1. As to the kind of experiment: Noncompetitive inhibition of human carbonic anhydrase 1 esterase activity by Lineweaver-Burke plot analysis. In outline: as §2
In experiment [8] the target is T2, Carbonic anhydrase 2. The experiment can be described thus: Uncompetitive inhibition of human carbonic anhydrase 2 esterase activity by Lineweaver-Burke plot analysis. In outline:
as §2

SMILES strings stand for the structures.

T1 sequence (P00915 whole entry): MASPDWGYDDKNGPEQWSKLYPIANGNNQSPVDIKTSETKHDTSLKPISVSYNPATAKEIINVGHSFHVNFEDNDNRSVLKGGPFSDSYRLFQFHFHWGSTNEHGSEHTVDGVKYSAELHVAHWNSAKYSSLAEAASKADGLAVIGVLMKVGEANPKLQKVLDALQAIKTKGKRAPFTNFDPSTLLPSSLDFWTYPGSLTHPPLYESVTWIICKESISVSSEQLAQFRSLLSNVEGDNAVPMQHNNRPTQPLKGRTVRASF

As to `O=[N+]([O-])O[C@@H]1CC2c3ccccc3C1[C@@H]2O` (stereo partly drawn), the IC50 turned out to be 10200 µM at Carbonic anhydrase 1 [1] and 98.1 µM at Carbonic anhydrase 2 [3]. For the same molecule, the Ki on Carbonic anhydrase 2 [2] came to 196 µM; on Carbonic anhydrase 1 [4], 18700 µM.
The matching figures for `O=[N+]([O-])O[C@@H]1CC2CCC1[C@@H]2O` (stereo partly drawn): 7130 µM, 65.1 µM, 121 µM and 13600 µM.
`O=[N+]([O-])O[C@@H](CO)c1ccccc1` (single isomer, unassigned): the IC50 on Carbonic anhydrase 2 [3] came to 632 µM. Besides, the figures for the Ki at Carbonic anhydrase 1 [5] and on Carbonic anhydrase 2 [6] were 288000 µM and 1140 µM, respectively.
Take `O=[N+]([O-])O[C@H]1CCCCCC[C@@H]1O`: the IC50 at Carbonic anhydrase 1 [1] was found to be 23000 µM; at Carbonic anhydrase 2 [3] it was 181 µM. Moreover, the Ki amounted to 267 µM on Carbonic anhydrase 2 [6] and 45200 µM at Carbonic anhydrase 1 [7].
As for `O=[N+]([O-])O[C@H]1CC2CCC1[C@@H]2O` (stereo partly drawn), the IC50 on Carbonic anhydrase 1 [1] came out at 9100 µM; at Carbonic anhydrase 2 [3], 73.1 µM. Besides, the Ki amounted to 133 µM on Carbonic anhydrase 2 [2] and 17200 µM at Carbonic anhydrase 1 [4].
Take `O=[N+]([O-])O[C@@H]1CC[C@H](Br)[C@@H]2CC[C@H]1O2`: the figures for the IC50 on Carbonic anhydrase 1 [1] and at Carbonic anhydrase 2 [3] were 12100 µM and 110 µM, respectively. The figures for the Ki on Carbonic anhydrase 2 [8] and at Carbonic anhydrase 1 [7] were 223 µM and 22500 µM, respectively.
Consider `O=[N+]([O-])O[C@H]1CC/C=C\CC[C@@H]1O` (racemic), for which the results for the IC50 at Carbonic anhydrase 1 [1] and at Carbonic anhydrase 2 [3] were 21000 µM and 243 µM, respectively. Moreover, the Ki worked out at 541 µM on Carbonic anhydrase 2 [6] and 41800 µM on Carbonic anhydrase 1 [7].
For `O=[N+]([O-])O[C@H]1CCCC[C@@H]1O`, the IC50 on Carbonic anhydrase 2 [3] came out at 560 µM. The figures for the Ki at Carbonic anhydrase 2 [6] and at Carbonic anhydrase 1 [7] were 986 µM and 221000 µM, respectively.
The matching figures for `O=[N+]([O-])O[C@H]1CC=CC[C@@H]1O` (racemic): 790 µM, 1370 µM and 274000 µM.

(Values after ChEMBL document CHEMBL1157807, “NO-releasing esters show carbonic anhydrase inhibitory action against human isoforms I and II” (Bioorg Med Chem, 2010).)
